In publication PMC5710753 (Biochemical pharmacology, 2017):
Like-named read-outs stand apart in the source and are kept apart here.

Columns and labels:
[1] = format: in vivo, cynomolgus monkeys; details: for time of maximal plasma level: after S230 30 mg/kg oral gavage
Procedure, shortened: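 Three monkeys were gavaged with 30 mg/kg (4.4 mL/kg) of an ethanol stock diluted into 10 volumes of 20 mM NaHCO3. Heparinized blood was taken predose and at 1–24 h, and plasma was stored at −80 °C. Plasma was treated with MeOH and an indole internal standard, then C18 solid-phase extracted. Quantitation used RP-HPLC-UV (60–80% MeOH, 0.02% HOAc) by peak-area ratio to the internal standard, with identities confirmed by LC-MS/MS.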

[2] = biological target: T1, OXE receptor (Homo sapiens, UniProt Q8TDS5); details: S230 vs R230; cited from earlier work
[3] = oral racemic 230; cited from earlier work
[4] = test system: OXE receptor; details: feline; cited from earlier work
[5] = test system: OXE receptor; details: cited from earlier work
[6] = monkey liver microsomes + NADPH; cited from earlier work
[7] = Incubation with plasma or intact leukocytes; format: in vitro ADME
[8] = biological target: T1, OXE receptor; assay: Inhibition of 5-oxo-ETE-induced calcium mobilization in human neutrophils; format: cell-based
Procedure, shortened: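 Neutrophils isolated by dextran sedimentation and Ficoll-Paque centrifugation, loaded with indo-1 AM and held in a cuvette at 37 °C. Once baseline fluorescence was stable, the test compound was added, then 10 nM 5-oxo-ETE 2 min later, then digitonin (0.1% final) 1 min after that. Calcium response was read by spectrofluorometry.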

T1 sequence (Q8TDS5 whole entry): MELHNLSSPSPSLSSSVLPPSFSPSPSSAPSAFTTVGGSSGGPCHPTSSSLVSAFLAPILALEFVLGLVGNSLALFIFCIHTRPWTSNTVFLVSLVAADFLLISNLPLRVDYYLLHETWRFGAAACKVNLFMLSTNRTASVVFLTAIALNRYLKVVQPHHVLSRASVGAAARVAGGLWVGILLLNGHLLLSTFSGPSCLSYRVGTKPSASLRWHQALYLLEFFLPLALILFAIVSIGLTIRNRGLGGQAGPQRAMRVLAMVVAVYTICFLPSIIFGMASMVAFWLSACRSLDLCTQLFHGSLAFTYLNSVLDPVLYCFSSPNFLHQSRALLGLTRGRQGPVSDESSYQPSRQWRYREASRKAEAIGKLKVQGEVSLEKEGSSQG

CCCCCCc1c(C(=O)C[C@H](C)CC(=O)O)c2cc(Cl)ccc2n1C [S230, (S)-5-(5-chloro-2-hexyl-1-methyl-1H-indol-3-yl)-3-methyl-5-oxopentanoate]
plasma concentration ([1]; 8 h after S230 30 mg/kg oral): greater than 1.5 μM | maximal plasma concentration ([1]; S230 30 mg/kg oral gavage, at 1 h): 32 µM | time of maximal plasma level [1]: ≤ 1 h | plasma level as % of maximal concentration ([1]; by 4 h after S230 30 mg/kg oral): about 11% | plasma level as % of maximal concentration ([1]; by 8 h after S230 30 mg/kg oral): 5% | potency relative to the R-enantiomer (R230) [2]: over 400 times

CCCCCCc1c(C(=O)CC(C)CC(=O)O)c2cc(Cl)ccc2n1C (stereo not shown) [compound 230, 5-(5-chloro-2-hexyl-1-methyl-1H-indol-3-yl)-3-methyl-5-oxopentanoate]
maximal plasma concentration [3]: 87 µM | antagonist activity in cats [4]: only a weak antagonist | antagonist activity in vitro in monkeys [5]: potent OXE receptor antagonist | formation of α-OH-230 [6]: did not detect α-OH-230 | formation of α-hydroxylation products [7]: Neither did we detect such products

CCCCC[C@@H](O)c1c(C(=O)C[C@H](C)CC(=O)O)c2cc(Cl)ccc2n1C [x2, (S)-5-(5-chloro-2-((R)-1-hydroxyhexyl)-1-methyl-1H-indol-3-yl)-3-methyl-5-oxopentanoic acid]
IC50 [8]: > 10000 nM | peak area relative to the area of metabolite e ([1]; all time points, plasma after S230 30 mg/kg oral, RP-HPLC): about 3%

CCCCC[C@H](O)c1c(C(=O)C[C@H](C)CC(=O)O)c2cc(Cl)ccc2n1C [y1, (S)-5-(5-chloro-2-((S)-1-hydroxyhexyl)-1-methyl-1H-indol-3-yl)-3-methyl-5-oxopentanoic acid]
IC50 [8]: 1600 ± 300 nM | Tmax ([1]; female, cynomolgus monkey, plasma, po, 30 mg/kg): ≤ 1 h

CC(O)CCCCc1c(C(=O)C[C@H](C)CC(=O)O)c2cc(Cl)ccc2n1C (stereo partly drawn) [ω2-OH-S230, (3S)-5-(5-chloro-2-(5-hydroxyhexyl)-1-methyl-1H-indol-3-yl)-3-methyl-5-oxopentanoate]
time of maximal plasma level [1]: ≤ 4 h
